Source: PubChem BioAssay
MC4R antag cAMP = MC4R antagonists of cAMP signaling, primary screen, cell-based, TR-FRET, antagonist arm of biased-ligand search; Melanocortin receptor 4 (Homo sapiens), P32245; MC4R-expressing cells, MTII-stimulated cAMP, LANCE TR-FRET; inhibition, % at 6.5 µM; 360,000 tested, 0.48% active;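 active = inhibition above its plate's cutoff, the mean of tested wells on that plate plus 3 SD, cut at about 29% in these data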;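 note: 0% = Melanotan II alone and 100% = Melanotan II plus saturating MCL0020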
Target sequence (P32245 whole entry, looked up): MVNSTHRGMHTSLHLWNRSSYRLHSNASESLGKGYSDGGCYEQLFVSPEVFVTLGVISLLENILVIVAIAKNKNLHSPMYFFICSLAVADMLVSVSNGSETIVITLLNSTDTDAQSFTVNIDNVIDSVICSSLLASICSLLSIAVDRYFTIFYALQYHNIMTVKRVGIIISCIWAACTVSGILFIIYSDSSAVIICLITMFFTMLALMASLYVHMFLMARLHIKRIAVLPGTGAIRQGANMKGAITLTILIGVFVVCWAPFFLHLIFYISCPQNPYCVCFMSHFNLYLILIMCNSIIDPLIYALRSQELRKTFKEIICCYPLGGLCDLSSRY
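Material: human MC4R-expressing U2OS cells. Probe or stimulus: Melanotan II challenge. Dosing: 6.5 µM single dose. Times: 30-min compound, 1-h challenge, 1-h detection, room temperature. Technique: TR-FRET with Eu-cAMP and labeled anti-cAMP, 671 nm. Replication: singlicate.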
T cell modulator = modulators of CD8 T cell-vesicle binding, primary screen, mouse 2C CD8+ T cells, flow cytometry; 2C CD8+ T cell-vesicle binding; stronger effect = lower value; response (vesicle binding), % at 7 µM; 330,000 tested, 0.068% active;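 active = response, share of CD8 T cells binding vesicles, and their 90th percentile fluorescence all below set limits, cut at about 80% in these data, passing the limit was not always enough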;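 note: values below 100% mean blocked vesicle binding to the CD8+ T cells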
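Material: murine 2C transgenic CD8+ T lymphocytes / Also added: QL9-peptide-loaded Drosophila micro-vesicles bearing Ld, ICAM-1 and B7-1 / Schedule: binding step 1.5 h, 37 °C, antibody labelling 20 min, ice / Signal: flow cytometry, PE anti-B7-1 (FL2) versus Alexa647 anti-CD8 (FL8), PFA-fixed / Evaluation: percent CD8+ FL2 mean versus row control / Benchmarks: naked versus QL9-loaded vesicles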
EP2 mod = EP2 receptor modulators, cAMP readout, primary screen, cell-based, HTRF cAMP, PGE2 stimulation; 260,000 tested, 0.83% active; AID 940, 2007; Prostaglandin E2 receptor EP2 subtype (Homo sapiens), P43116; induction, % at 25 µM; EP2-expressing cells, cAMP HTRF FRET, PGE2 co-stimulation;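 active = compounds whose cAMP rise, as percent of the full-agonist control response, exceeds 60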;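 note: rat C6 glioma line stably carrying human EP2 under a CMV promoter; the protocol text gives 20 µM as final concentration; 100% = response of wells given 1 µM PGE2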
Target sequence (P43116 whole entry, looked up): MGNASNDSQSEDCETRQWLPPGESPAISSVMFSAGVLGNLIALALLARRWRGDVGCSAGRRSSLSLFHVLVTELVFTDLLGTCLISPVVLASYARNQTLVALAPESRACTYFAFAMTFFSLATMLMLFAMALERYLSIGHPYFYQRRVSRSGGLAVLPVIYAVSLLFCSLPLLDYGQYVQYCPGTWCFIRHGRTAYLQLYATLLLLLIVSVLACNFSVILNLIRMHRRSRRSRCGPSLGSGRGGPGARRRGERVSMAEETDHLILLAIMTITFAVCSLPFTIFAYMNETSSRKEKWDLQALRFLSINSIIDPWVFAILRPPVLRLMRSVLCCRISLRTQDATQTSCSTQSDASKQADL
MC4R barr agon = MC4R agonists recruiting beta-arrestin, primary screen, cell-based, luminescence, agonist arm of biased-ligand search. activation, % at 8.9 µM. 360,000 tested, 0.98% active. Melanocortin receptor 4 (Homo sapiens), P32245. U2OS MC4R beta-arrestin complementation; percent of melanotan II response, DMSO zero;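 active = activation above a per-plate cutoff, the mean activation of sample wells on that plate plus 3 SD, cut at about 8% in these data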
PGE2 EP2 inh = human EP2 receptor antagonists, primary screen, TR-FRET cAMP, C6 glioma cells. Prostaglandin E2 receptor EP2 subtype (Homo sapiens), P43116. C6 glioma cells expressing human EP2; cells stimulated with saturating PGE2. inhibition, % at 25 µM. 260,000 tested, 0.52% active. AID 1422, 2008;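 active = percent inhibition above 40 after rounding to a whole number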;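 note: rat C6 glioma host cells with rolipram phosphodiesterase inhibitor present; the protocol text gives 20 µM as final concentration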
Exocytosis inh = LAMP-1 surface exposure blockers, TALL-104 cells – cell-based, flow cytometry, MLPCN library, primary screen; AID 651702, 2012; inhibition, % at 10 µM; TALL-104 LAMP-1 surface exposure; cells stimulated with thapsigargin and PMA; 360,000 tested, 0.66% active;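 active = inhibition above about 55%, limit read from the data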
EP2 confirm = cAMP induction in EP2, EP4, beta2-AR and parental cells, confirmation, counter-screen for EP2 modulator project, cell-based, five parallel assays, C6 glioma, HEK293; calls only at 20 µM (by protocol); 1,300 tested, 47% active; cAMP HTRF induction; plus low (about EC15) PGE2 agonist; shares compounds with EP2 mod; AID 1080, 2008;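 active = cAMP induction above 50% in the main assay while under 30% in all four parallel counter assays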;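 note: rat C6 glioma cells stably expressing human EP2 receptor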
Numbers without * were called inactive; i = inactive; . = no result given; + = active, no number. Shown are actives, neighbours in structure and some others; about 2.6% of the full set was active somewhere.

SMILES	MC4R antag cAMP	T cell modulator	EP2 mod	MC4R barr agon	PGE2 EP2 inh	Exocytosis inh	EP2 confirm
Cc1cc(C)cc(C(=N)c2ccccc2Cc2cccc3ccccc23)c1	.	.	52.9	.	36.7	.	i
Cc1c(CCOC(=O)C2C3CC4CC(C3)CC2C4)sc[n+]1CC(=O)c1ccc(Br)cc1 (configuration not stated)	-0.2	266.8	-29.5	7.1	8.3	0.3	.
COc1ccc(NC(=O)N(C)C[C@H]2Oc3ccc(NC(=O)CCC(F)(F)F)cc3C(=O)N([C@H](C)CO)C[C@@H]2C)cc1	3.4	220.0	.	0.4	.	0.3	.
Cc1nc2c(-c3ccccc3)c(C)nn2c(C)c1CCC(=O)N1CCOCC1	-2.2	308.2	78.3*	-2.8	14.6	-2.1	i
COc1cccc(/C=N/n2c(N)c(S(=O)(=O)c3cccs3)c3nc4ccccc4nc32)c1	-5.5	553.3	-6.9	-1.3	4.3	-2.2	.
CNc1oc(-c2ccc(Cl)cc2)nc1P(=O)(c1ccccc1)c1ccccc1	0.0	329.1	68.2*	-0.2	4.9	7.3	+
CCn1c(COc2ccc(Cl)cc2)nnc1SCC(=O)Nc1ccc2c(c1)OCCO2	13.8	173.1	-6.4	-0.1	5.8	0.0	.
Cn1c(Cn2nnc3ccccc32)nnc1SCC(=O)NCc1ccc2c(c1)OCO2	6.1	.	9.0	-1.4	10.7	-2.7	.
CC/C(=C\C1CCCCC1)C(NP(=O)(c1ccccc1)c1ccccc1)c1ccccc1 (configuration not stated)	8.8	.	70.5*	-1.4	5.2	59.2*	+
COc1ccc(C(=O)NCCCN2CCOCC2)cc1OC	-0.5	154.1	67.8*	-2.2	3.5	0.2	i
CCOC(=O)c1c(-c2ccc(C)cc2)csc1NC(=O)c1ccc(N2C(=O)CCC2=O)cc1	-0.7	166.1	70.1*	-1.2	11.6	-7.5	i
COc1ccc(NS(=O)(=O)c2nnc(NC(=O)c3ccccc3F)s2)cc1	17.6	417.1	.	-0.5	.	-4.9	.
Cc1onc(-c2ccccc2)c1C(=O)NCc1ccco1	-0.2	226.1	-0.2	0.5	10.4	3.3	.
CSc1nc(-c2ccccc2)c(C#N)c(=O)[nH]1	21.4	402.1	42.0	1.5	18.4	-1.5	.
O=C1CCC(C(=O)OCC(=O)N2N=C3/C(=C/c4ccccc4)CCCC3C2c2ccccc2)N1 (configuration not stated)	14.3	506.4	77.8*	-0.8	5.8	0.1	+
CN1CCN(C2=C(Cl)C(=O)c3ccccc3C2=O)CC1	-5.6	.	.	-2.5	.	-2.6	.
O=C(COc1ccccc1)Nc1ccccc1Oc1ccccc1	0.1	225.4	72.1*	3.0	4.1	-2.1	+
O=C(CSc1ncnc2c1oc1ccccc12)Nc1cccc(F)c1	-0.5	193.8	67.4*	1.8	13.4	-0.7	i
CC1=C(C#N)c2nc(N)c(C#N)c(C)c2/C1=C/c1cccc(F)c1	.	.	-86.6	.	27.4	.	.
O=C1/C(=C/c2cccnc2)SC(=NCc2ccccc2)N1Cc1ccccc1	19.8	291.0	66.4*	0.5	1.4	0.4	+
COc1cc(C)c(NC(c2ccccc2)c2ccccc2)cc1OC	9.7	433.5	66.6*	-1.6	3.5	41.8	+
CSc1nc(Sc2ccccc2)c2ccccc2n1	1.0	370.4	78.8*	-1.5	13.7	-4.9	i
COc1ccccc1N(C(=O)NCc1ccccc1)C1=NCC(C)S1 (configuration not stated)	9.6	601.9	68.7*	1.5	8.6	3.6	+
COc1ccc(-c2nnc(SCC(=O)N(Cc3ccccc3)C(C)(C)C)o2)c(OC)c1	.	.	6.7	.	8.1	.	.
O=C(CCCN1C(=O)/C(=C/c2ccccc2)SC1=S)Nc1ccccc1O	-2.9	251.8	-83.2	6.4	12.8	-0.2	.
SMILES	MC4R antag cAMP	T cell modulator	EP2 mod	MC4R barr agon	PGE2 EP2 inh	Exocytosis inh	EP2 confirm
COc1cc(/C=C2\SC(=S)N(Nc3ncc(C(F)(F)F)cc3Cl)C2=O)ccc1O	4.5	584.2	65.8*	-4.4	7.3	3.6	i
COc1ccc(CNC(=O)CN(Cc2ccc(OC)cc2)C(=O)c2csnn2)cc1	7.4	656.4	11.7	-0.3	1.8	-0.9	.
Clc1ccc(OCCN2CCOCC2)cc1	-7.6	184.1	.	-1.9	.	-7.6	.
CCNc1cc(S(=O)(=O)C(F)(F)F)ccc1N	8.2	190.6	6.0	-0.7	11.6	1.5	.
Cc1ccc(NC(=O)COc2ccccc2C(=O)Nc2ccccc2)cc1Cl	8.8	161.0	-2.1	0.8	9.4	8.8	.
CCNC(=O)C1(C)CCCN1C(=O)c1cc(C)on1 (configuration not stated)	7.6	.	.	-2.5	.	-2.4	.
O=[N+]([O-])c1cc(Cl)ccc1Nc1ccccc1	1.3	116.9	.	2.4	.	-0.4	.
CCOC(=O)c1c(C)[nH]c(C=O)c1Cc1cccc(Cl)c1	-3.9	215.3	68.9*	0.0	6.7	-4.8	i
COc1ccc(-c2cc(C)nc3c(-c4ccccc4)cnn23)cc1	-0.9	.	16.9	-2.3	5.8	1.8	.
O=S(Cc1cc(Sc2ccccc2)nc(-c2ccccc2)n1)c1ccccc1 (configuration not stated)	9.4	274.5	71.5*	0.0	8.1	11.4	+
O=C(COc1ccccc1)Nc1ccccc1N1CCN(c2ccccc2)CC1	-2.6	332.7	72.9*	-2.6	8.3	0.2	+
COc1cccc(/C=N/c2oc(-c3ccccc3)cc2C#N)c1O	0.9	434.0	78.2*	-1.2	13.9	1.6	i
CC(NC1=CC(=O)c2cccnc2C1=O)C(O)c1ccccc1 (configuration not stated)	-12.2	.	.	-1.7	.	53.7	.
COc1ccc(CC(=O)Nc2c(C(N)=O)oc3ccccc23)cc1OC	11.4	617.9	.	-2.2	.	-3.1	.
CCCc1cc(=O)n2[nH]c(NCc3cccs3)nc2n1	-1.0	301.3	71.3*	-1.9	-0.6	-1.4	i
CCCc1nc(SCc2cccnc2)c2c(=O)n(C)c(=O)n(C)c2n1	20.6	620.1	45.3	0.9	9.8	-0.5	.
Cc1ccccc1Cn1c(-c2cncs2)nc2ccccc21	1.0	130.1	67.6*	0.0	16.0	0.7	i
